Measurements as given in ChEMBL document CHEMBL5678814, “Novel Mps1 Kinase Inhibitors with Potent Antitumor Activity” (Mol Cancer Ther, 2016).

Key:
[1] = target: Serine/threonine-protein kinase BRSK2 (Homo sapiens, UniProt Q8IWQ3); assay: Binding affinity to BRSK2 (unknown origin) assessed as dissociation constant
[2] = target: Mitogen-activated protein kinase 8 (Homo sapiens, UniProt P45983); assay: Binding affinity to JNK1 (unknown origin) assessed as dissociation constant
[3] = target: Mitogen-activated protein kinase 9 (Homo sapiens, UniProt P45984); assay: Binding affinity to JNK2 (unknown origin) assessed as dissociation constant
Mitogen-activated protein kinase 9, sequence (P45984 whole entry): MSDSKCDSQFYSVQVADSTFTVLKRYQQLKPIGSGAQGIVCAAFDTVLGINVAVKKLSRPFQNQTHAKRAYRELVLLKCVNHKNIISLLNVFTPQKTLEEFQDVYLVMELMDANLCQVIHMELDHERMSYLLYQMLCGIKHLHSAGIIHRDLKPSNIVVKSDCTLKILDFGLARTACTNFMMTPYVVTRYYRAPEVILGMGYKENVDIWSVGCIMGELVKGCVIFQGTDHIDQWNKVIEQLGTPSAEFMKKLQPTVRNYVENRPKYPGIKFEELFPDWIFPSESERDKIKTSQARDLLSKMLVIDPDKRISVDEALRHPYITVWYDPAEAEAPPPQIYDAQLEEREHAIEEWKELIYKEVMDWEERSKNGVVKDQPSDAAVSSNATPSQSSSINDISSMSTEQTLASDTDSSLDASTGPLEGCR

HT1197 = assay: Antiproliferative activity against human HT1197 cells assessed as cell growth inhibition incubated for 96 hrs by MTS assay; format: functional, cell-based; conditions: HT1197, 96 h
RT-112 = assay: Antiproliferative activity against human RT-112 cells assessed as cell growth inhibition incubated for 96 hrs by MTS assay; format: functional, cell-based; conditions: RT-112, 96 h
NCI-H661 = assay: Antiproliferative activity against human NCI-H661 cells assessed as cell growth inhibition incubated for 96 hrs by MTS assay; format: functional, cell-based; conditions: NCI-H661, 96 h
[4] = Antiproliferative activity against human HBL1 cells assessed as cell growth inhibition incubated for 96 hrs by MTS assay; format: functional, cell-based; conditions: HBL1, 96 h
OCI-LY19 = assay: Antiproliferative activity against human OCILY19 cells assessed as cell growth inhibition incubated for 96 hrs by MTS assay; format: functional, cell-based; conditions: OCI-LY19, 96 h
TMD8 = assay: Antiproliferative activity against human TMD8 cells assessed as cell growth inhibition incubated for 96 hrs by MTS assay; format: functional, cell-based; conditions: TMD8, 96 h
KM-H2 = assay: Antiproliferative activity against human KM-H2 cells assessed as cell growth inhibition incubated for 96 hrs by MTS assay; format: functional, cell-based; conditions: KM-H2, 96 h
Granta-519 = assay: Antiproliferative activity against human Granta-519 cells assessed as cell growth inhibition incubated for 96 hrs by MTS assay; format: functional, cell-based; conditions: Granta-519, 96 h
JeKo-1 = assay: Antiproliferative activity against human JeKo-1 cells assessed as cell growth inhibition incubated for 96 hrs by MTS assay; format: functional, cell-based; conditions: JeKo-1, 96 h
A673 = assay: Antiproliferative activity against human A673 cells assessed as cell growth inhibition incubated for 96 hrs by MTS assay; format: functional, cell-based; conditions: A673, 96 h
HT-1080 = assay: Antiproliferative activity against human HT-1080 cells assessed as cell growth inhibition incubated for 96 hrs by MTS assay; format: functional, cell-based; conditions: HT-1080, 96 h
SAOS-2 = assay: Antiproliferative activity against human SAOS-2 cells assessed as cell growth inhibition incubated for 96 hrs by MTS assay; format: functional, cell-based; conditions: SAOS-2, 96 h
U2OS = assay: Antiproliferative activity against human U2OS cells assessed as cell growth inhibition incubated for 96 hrs by MTS assay; format: functional, cell-based
[5] = Half life in male CD1 mouse plasma at 0.5 mg/kg, iv measured after 24 hrs by LC/-MS/MS analysis; format: ADME, organism-based
In short: (§1)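 Male CD1 mice received a single iv bolus of 0.5 mg/kg in 1% DMSO/99% plasma. Plasma was sampled at 2, 5, 15, 30 and 45 min and at 1, 2, 4, 6, 8 and 24 h, precipitated with ice-cold acetonitrile (1:5), and supernatants were run by LC/MS-MS. Parameters were estimated from plasma concentration data, with AUC by the log-linear trapezoidal rule.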

[6] = Volume of distribution at steady state in male CD1 mouse plasma at 0.5 mg/kg, iv measured after 24 hrs by LC/-MS/MS analysis; format: ADME, organism-based; conditions: read-out: Vdss; in short: as §1
[7] = Clearance in male Wistar rat blood at 0.5 mg/kg, iv measured after 24 hrs by LC/-MS/MS analysis; format: ADME, organism-based
[8] = Cmax in male Wistar rat plasma at 0.5 mg/kg, po measured after 24 hrs by LC/-MS/MS analysis; format: ADME, organism-based
In short: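 Male Wistar rats given 0.5 mg/kg orally. Plasma collected from 8 min to 24 h, precipitated with ice-cold acetonitrile (1:5), and analysed by LC/MS-MS. Cmax and Tmax read directly from concentration–time profiles.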

SiHa = assay: Antiproliferative activity against human SiHa cells assessed as cell growth inhibition incubated for 96 hrs by crystal violet staining
FaDu = assay: Antiproliferative activity against human FaDu cells assessed as cell growth inhibition incubated for 96 hrs by crystal violet staining
A2780 = assay: Antiproliferative activity against human A2780 cells assessed as cell growth inhibition incubated for 96 hrs by crystal violet staining; conditions: A2780, 96 h
Caco-2 = assay: Antiproliferative activity against human Caco-2 cells assessed as cell growth inhibition incubated for 96 hrs by crystal violet staining; conditions: Caco-2, 96 h
HCT-116 [9] = assay: Antiproliferative activity against human HCT-116 cells assessed as cell growth inhibition incubated for 96 hrs by crystal violet staining; conditions: HCT-116, 96 h
COLO-829 = assay: Antiproliferative activity against human COLO-829 cells assessed as cell growth inhibition incubated for 96 hrs by crystal violet staining; conditions: COLO-829, 96 h
NCI-H2452 = assay: Antiproliferative activity against human NCI-H2452 cells assessed as cell growth inhibition incubated for 96 hrs by crystal violet staining; conditions: NCI-H2452, 96 h
NCI-H1650 = assay: Antiproliferative activity against human NCI-H1650 cells assessed as cell growth inhibition incubated for 96 hrs by crystal violet staining; conditions: NCI-H1650, 96 h
[10] = Antiproliferative activity against human NCI-H2110 cells assessed as cell growth inhibition incubated for 96 hrs by crystal violet staining; conditions: NCI-H2110, 96 h
SK-MEL-28 = assay: Antiproliferative activity against human SK-MEL-28 cells assessed as cell growth inhibition incubated for 96 hrs by crystal violet staining; conditions: SK-MEL-28, 96 h
COLO 320DM = assay: Antiproliferative activity against human COLO 320DM cells assessed as cell growth inhibition incubated for 96 hrs by crystal violet staining
Caov-3 cell line = assay: Antiproliferative activity against human Caov-3 cell line assessed as cell growth inhibition incubated for 96 hrs by crystal violet staining; conditions: Caov-3, 96 h
RKO = assay: Antiproliferative activity against human TP53 wildtype RKO cells assessed as cell growth inhibition incubated for 96 hrs by crystal violet staining
HCT-116 [11] = assay: Antiproliferative activity against human TP53 mutant HCT-116 cells assessed as cell growth inhibition incubated for 96 hrs by crystal violet staining; conditions: HCT-116, 96 h
HCT-116 [12] = assay: Antiproliferative activity against human TP53 wildtype HCT-116 cells assessed as cell growth inhibition incubated for 96 hrs by crystal violet staining; conditions: HCT-116, 96 h

Mitogen-activated protein kinase 8, sequence (P45983 whole entry): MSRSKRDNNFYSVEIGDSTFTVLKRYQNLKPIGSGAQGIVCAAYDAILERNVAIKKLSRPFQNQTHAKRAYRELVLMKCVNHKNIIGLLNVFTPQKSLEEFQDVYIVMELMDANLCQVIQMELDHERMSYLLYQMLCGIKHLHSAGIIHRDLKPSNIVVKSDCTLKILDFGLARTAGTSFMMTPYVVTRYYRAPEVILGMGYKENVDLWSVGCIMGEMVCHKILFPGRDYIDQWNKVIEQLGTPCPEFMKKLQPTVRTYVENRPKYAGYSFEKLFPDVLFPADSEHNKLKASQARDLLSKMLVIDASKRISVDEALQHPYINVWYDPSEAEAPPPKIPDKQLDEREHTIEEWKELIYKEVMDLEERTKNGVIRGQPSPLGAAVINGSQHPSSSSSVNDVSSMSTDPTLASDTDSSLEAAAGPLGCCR
Serine/threonine-protein kinase BRSK2, sequence (Q8IWQ3 whole entry): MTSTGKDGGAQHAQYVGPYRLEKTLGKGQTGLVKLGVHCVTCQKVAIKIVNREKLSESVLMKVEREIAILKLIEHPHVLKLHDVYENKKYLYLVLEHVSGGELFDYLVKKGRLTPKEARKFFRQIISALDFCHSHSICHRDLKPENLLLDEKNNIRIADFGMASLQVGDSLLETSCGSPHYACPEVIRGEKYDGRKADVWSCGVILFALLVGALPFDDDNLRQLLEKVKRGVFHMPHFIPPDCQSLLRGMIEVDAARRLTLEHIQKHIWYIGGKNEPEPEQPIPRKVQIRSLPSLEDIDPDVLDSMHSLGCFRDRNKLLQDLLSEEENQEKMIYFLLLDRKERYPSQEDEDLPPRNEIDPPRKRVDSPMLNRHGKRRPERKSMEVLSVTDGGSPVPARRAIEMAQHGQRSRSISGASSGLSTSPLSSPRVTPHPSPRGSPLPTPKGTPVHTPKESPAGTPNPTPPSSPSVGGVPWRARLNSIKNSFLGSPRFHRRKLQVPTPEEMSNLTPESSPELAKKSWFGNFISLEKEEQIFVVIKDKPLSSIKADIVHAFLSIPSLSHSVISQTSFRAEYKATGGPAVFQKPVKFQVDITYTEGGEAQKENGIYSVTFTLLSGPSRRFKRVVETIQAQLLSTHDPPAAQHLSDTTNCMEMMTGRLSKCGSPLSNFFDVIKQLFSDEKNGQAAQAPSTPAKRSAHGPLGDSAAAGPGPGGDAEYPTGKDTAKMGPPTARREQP

Compound: COc1cc(S(C)(=O)=O)ccc1Nc1nc2ccc(-c3ccc(NC(=O)[C@H](C)c4ccc(F)cc4)cc3)cn2n1 [BAY-1161909]
- Kd [1]: 40000 nM
- Kd [2]: 240 nM
- Kd [3]: 160 nM
- IC50 (HT1197): > 3000 nM
- IC50 (RT-112): 83 nM
- IC50 (NCI-H661): 260 nM
- IC50 [4]: 110 nM
- IC50 (OCI-LY19): 61 nM
- IC50 (TMD8): 240 nM
- IC50 (KM-H2): 220 nM
- IC50 (Granta-519): 240 nM
- IC50 (JeKo-1): 65 nM
- IC50 (A673): 93 nM
- IC50 (HT-1080): 450 nM
- IC50 (SAOS-2): 520 nM
- IC50 (U2OS): 550 nM
- half-life [5]: 4.9 h
- Vd [6]: 3.4 L/kg
- clearance [7]: 3.17 mL/min/kg
- Cmax [8]: 110 ng/mL
- IC50 (SiHa): 610 nM
- IC50 (FaDu): 270 nM
- IC50 (A2780): 69 nM
- IC50 (Caco-2): 1800 nM
- IC50 (HCT-116 [9]): 56 nM
- IC50 (COLO-829): 300 nM
- IC50 (NCI-H2452): 120 nM
- IC50 (NCI-H1650): 130 nM
- IC50 [10]: 280 nM
- IC50 (SK-MEL-28): 670 nM
- IC50 (COLO 320DM): 110 nM
- IC50 (Caov-3 cell line): 98 nM
- IC50 (RKO): 39 nM
- IC50 (HCT-116 [11]): 59 nM
- IC50 (HCT-116 [12]): 42 nM
